Screening data from PubChem BioAssay.
Shown are actives, neighbours in structure and some others; about 2.8% of the full set was active somewhere.
EP2 mod: modulators of human EP2 prostaglandin E2 receptor; 260,000 compounds, 0.83% hits; EP2-expressing cells, cAMP HTRF FRET, PGE2 co-stimulation; P43116; induction, % at 25 µM;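 active = compounds whose cAMP rise, as percent of the full-agonist control response, exceeds 60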;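 also: rat C6 glioma line stably carrying human EP2 under a CMV promoter; the protocol text gives 20 µM as final concentration; 100% = response of wells given 1 µM PGE2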
Target sequence (P43116 whole entry, looked up): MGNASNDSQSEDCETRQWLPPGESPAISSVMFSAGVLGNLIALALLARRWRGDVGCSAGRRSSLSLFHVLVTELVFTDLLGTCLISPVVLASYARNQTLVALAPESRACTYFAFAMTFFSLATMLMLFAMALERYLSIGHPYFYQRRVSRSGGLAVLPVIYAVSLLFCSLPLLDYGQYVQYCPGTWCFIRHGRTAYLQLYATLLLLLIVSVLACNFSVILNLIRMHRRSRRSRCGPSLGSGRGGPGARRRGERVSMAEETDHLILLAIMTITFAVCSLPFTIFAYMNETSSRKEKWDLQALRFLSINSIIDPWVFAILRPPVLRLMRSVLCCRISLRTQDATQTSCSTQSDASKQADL
EP2 antag: blocks the human prostaglandin E2 receptor EP2. C6 glioma cells expressing human EP2, cAMP TR-FRET; cells stimulated with saturating PGE2. AID 1422. 260,000 compounds, 0.52% hits. inhibition, % at 25 µM;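 active = percent inhibition above 40 after rounding to a whole number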;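 also: rat C6 glioma host cells with rolipram phosphodiesterase inhibitor present; the protocol text gives 20 µM as final concentration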
NPY1 pot ag: potentiators or agonists of human neuropeptide Y receptor Y1; P25929; NPY-Y1 expressing cells, potentiator/agonist activation; activation, % at 3.6 µM; 220,000 compounds, 0.37% hits; in the data active = activation above about 33%, passing the limit was not always enough;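 also: cells stimulated with NPY at EC10 then isoproterenol at EC100; 0% = low agonist plus stimulus and 100% = saturating agonist plus stimulus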
NPY-Y1 antag: blocks the human neuropeptide Y Y1 receptor. 200,000 compounds, 1% hits. inhibition, % at 3.6 µM. HEK293-CNG Y1 cells, membrane potential fluorescence; NPY at EC95, then isoproterenol. P25929;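 active = inhibition above the campaign mean inhibition of all tested compounds plus 3 SD, cut at about 20% in these data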;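 also: 0% = DMSO wells given NPY plus isoproterenol and 100% = isoproterenol alone without NPY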
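Material: HEK293 Y1/CNG channel cell line; also added: NPY (25 nM), isoproterenol (1 µM), Ro 20-1724 (25 µM); doses: one concentration, 3.6 µM, in 0.4% DMSO; schedule: compound incubation 1 h at room temperature, readout 45 min post-stimulation; technique: membrane potential fluorescence; measure: fluorescence ratio normalized to % inhibition between controls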
NPY2 pot ag: human NPY-Y2 potentiation or agonism, primary screen. P49146. cells expressing NPY-Y2, potentiator/agonist read-out. activation, % at 3.6 µM. 220,000 compounds, 0.45% hits. AID 1359; in the data active = activation above about 27%;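 also: cells stimulated with NPY near EC25 plus isoproterenol at EC100; 0% = vehicle plus submaximal agonist and 100% = vehicle plus saturating agonist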
Target sequence (P49146 whole entry, looked up): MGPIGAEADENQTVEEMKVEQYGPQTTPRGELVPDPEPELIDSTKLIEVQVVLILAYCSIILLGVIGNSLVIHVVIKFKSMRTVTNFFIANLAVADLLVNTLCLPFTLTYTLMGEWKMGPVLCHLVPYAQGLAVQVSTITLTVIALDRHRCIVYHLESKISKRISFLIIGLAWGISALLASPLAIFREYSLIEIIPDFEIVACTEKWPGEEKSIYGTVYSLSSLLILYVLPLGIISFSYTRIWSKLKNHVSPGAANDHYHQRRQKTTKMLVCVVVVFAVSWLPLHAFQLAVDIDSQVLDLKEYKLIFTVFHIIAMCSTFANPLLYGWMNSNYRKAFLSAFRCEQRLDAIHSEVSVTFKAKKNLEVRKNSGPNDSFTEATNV
NPY Y2 blocker: antagonists of human neuropeptide Y receptor Y2. NPY-Y2 expressing cells, antagonist mode. inhibition, % at 2.7 µM. 140,000 compounds, 0.99% hits. P49146; in the data active = inhibition above about 17%;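 also: 0% = vehicle with agonist challenge and 100% = reference antagonist with challenge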
NPY-Y2 pot conf: confirmation of human NPY-Y2 receptor potentiators or agonists; shares compounds with NPY2 pot ag; cell-based NPY-Y2 potentiator/agonist assay; activation, % at 3.6 µM; 450 compounds, 20% hits; in the data active = activation above about 33%
NPY-Y1 counter: potentiates or activates NPY-Y1, counter-screen for NPY-Y2 hits | activation, % at 3.6 µM | shares compounds with NPY2 pot ag | Y1 HEK293-CNG cells, membrane potential fluorescence | AID 1651 | 450 compounds, 20% hits; in the data active = activation above about 45%;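 also: cells stimulated with submaximal NPY then isoproterenol with phosphodiesterase inhibitor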
NPY-Y1 ag 2: counter-screen for NPY-Y2 potentiators: agonists of human NPY-Y1; shares compounds with NPY2 pot ag; HEK293 Y1-CNGC, membrane potential fluorescence, agonism; activation, % at 3.6 µM; 450 compounds, 37% hits;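 active = activation above the mean of DMSO-only control wells plus 3 SD, cut at about 18% in these data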;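 also: cells stimulated with 1 µM isoproterenol plus the PDE inhibitor Ro 20-1724; 0% = isoproterenol with DMSO and no NPY and 100% = 40 nM NPY; Y1 agonists lower the membrane potential dye signal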
CNGC inhibitor: counter-screen for NPY-Y2 potentiators: inhibitors of CNG channel activity; HEK293-CNG parental, isoproterenol cAMP, membrane potential fluorescence; shares compounds with NPY2 pot ag; inhibition, % at 3.6 µM; AID 1703; 450 compounds, 32% hits;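 active = inhibition above the control-well mean plus 3 SD of those wells, cut at about 22% in these data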;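 also: 0% = DMSO with isoproterenol and 100% = DMSO without isoproterenol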
NPY-Y2 ag 2: NPY-Y2 agonism, counter-screen for Y2 potentiators | shares compounds with NPY2 pot ag | activation, % at 3.6 µM | 450 compounds, 56% hits | HEK293 Y2/CNGC cells, membrane potential fluorescence, agonist mode | AID 1710;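 active = activation above the mean of solvent-only control wells plus 3 SD, cut at about 10% in these data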;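 also: cells stimulated by isoproterenol with no NPY added so direct agonism is tested; 0% = DMSO with isoproterenol alone and 100% = NPY at EC100 plus isoproterenol; agonism lowers probe fluorescence through less cAMP and CNG channel opening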
Active calls of the source: *; ! = a repeat was not active.

Results for CCc1cccc2c1NC(=O)[C@]21[C@@H]2C(=O)N(Cc3ccccc3)C(=O)[C@@H]2[C@@H]2CCCN21 ?
EP2 mod: 1; EP2 antag: 12; NPY1 pot ag: 25; NPY-Y1 antag: 1; NPY2 pot ag: 9; NPY Y2 blocker: -2

How did COCCOC(=O)C(CC(=O)O)NCc1ccco1 (stereo not drawn) do in these assays?
EP2 mod: 12; EP2 antag: 7; NPY1 pot ag: 15; NPY2 pot ag: 48*; NPY-Y2 pot conf: 0; NPY-Y1 counter: -3; NPY-Y1 ag 2: 2; CNGC inhibitor: 12; NPY-Y2 ag 2: 15*

What do the screens show for `O=C(O)c1ccc(Oc2c(C(F)(F)F)oc3cc(O)ccc3c2=O)cc1`?
EP2 mod: 20; EP2 antag: 2; NPY1 pot ag: 12; NPY-Y1 antag: 11; NPY2 pot ag: 39*; NPY-Y2 pot conf: -1; NPY-Y1 counter: -1; NPY-Y1 ag 2: -13; CNGC inhibitor: 0; NPY-Y2 ag 2: -2

What do the screens show for `O=C1C(Nc2ccccc2)=C/C(=N/S(=O)(=O)c2cccs2)c2ccccc21`?
EP2 mod: -56; EP2 antag: 38; NPY1 pot ag: 18; NPY-Y1 antag: -4; NPY2 pot ag: 48*; NPY Y2 blocker: -8; NPY-Y2 pot conf: 68*; NPY-Y1 counter: 74*; NPY-Y1 ag 2: 60*; CNGC inhibitor: 53*; NPY-Y2 ag 2: 67*

Results for COc1cc(CN2CCN(S(=O)(=O)c3ccc4ccccc4c3)CC2)cc(OC)c1OC ?
EP2 mod: -15; EP2 antag: 5

Results for CC(C)(C)Nc1c(-c2ccc(O)c(O)c2)nc2cnccn12 ?
EP2 mod: -91; EP2 antag: 13

Results for Cc1cccc(-c2nsc(SCC(=O)NCc3ccco3)n2)c1 ?
EP2 mod: -13; EP2 antag: 8; NPY1 pot ag: -7; NPY-Y1 antag: 6; NPY2 pot ag: -3; NPY Y2 blocker: 6

Results for CCCOc1ccc2oc(=O)c3c(c2c1)CCCN3C(=O)CN1CCN(C(=O)c2ccco2)CC1 ?
EP2 mod: -5; NPY1 pot ag: -5; NPY-Y1 antag: -2; NPY2 pot ag: 0; NPY Y2 blocker: 0

What do the screens show for `Cc1ccc(C(=O)n2nc(-n3cccc3)c3c(C)cc(C)nc32)cc1`?
EP2 mod: 15; EP2 antag: 10; NPY1 pot ag: 29; NPY-Y1 antag: -5; NPY2 pot ag: 57*; NPY-Y2 pot conf: 17; NPY-Y1 counter: 29; NPY-Y1 ag 2: 24*; CNGC inhibitor: 3; NPY-Y2 ag 2: 18*

Results for CSc1ccccc1NC(=O)Cn1c(-c2cscn2)nc2ccccc21 ?
EP2 mod: 20; EP2 antag: 8; NPY1 pot ag: -14; NPY-Y1 antag: 3; NPY2 pot ag: -9; NPY Y2 blocker: 5

How did O=C1COc2ccc(C(=O)COC(=O)c3cc(S(=O)(=O)NCc4ccccc4)ccc3O)cc2N1 do in these assays?
EP2 mod: 35; EP2 antag: 8; NPY1 pot ag: 12; NPY2 pot ag: 98*; NPY-Y2 pot conf: -8; NPY-Y1 counter: -9; NPY-Y1 ag 2: -16; CNGC inhibitor: 2; NPY-Y2 ag 2: 5

How did CCCOc1ccc(/C=N/NC(=O)c2ccc(Cn3cc([N+](=O)[O-])cn3)o2)cc1 do in these assays?
EP2 mod: -33; NPY1 pot ag: -31; NPY-Y1 antag: -2; NPY2 pot ag: 41*; NPY Y2 blocker: -3; NPY-Y2 pot conf: 0; NPY-Y1 counter: 2; NPY-Y1 ag 2: -12; CNGC inhibitor: 5; NPY-Y2 ag 2: -1

What do the screens show for `O=[N+]([O-])c1ccccc1-c1cc(-c2cc(Cl)ccc2O)n[nH]1`?
EP2 mod: -79; EP2 antag: 8; NPY1 pot ag: 36; NPY-Y1 antag: -9; NPY2 pot ag: 31*; NPY Y2 blocker: -8; NPY-Y2 pot conf: 50*; NPY-Y1 counter: 59*; NPY-Y1 ag 2: 52*; CNGC inhibitor: 54*; NPY-Y2 ag 2: 60*

How did CC(NC(=O)Cn1ccc2ccc(F)cc21)c1nc(-c2cccnc2)no1 (stereo not drawn) do in these assays?
EP2 mod: -35; EP2 antag: 5

Results for CC(=O)c1ccc(N2CCN(C(=S)Nc3ccc(Oc4ccccc4)cc3)CC2)cc1 ?
EP2 mod: -72; EP2 antag: 3; NPY1 pot ag: 12; NPY-Y1 antag: -1; NPY2 pot ag: 39*; NPY-Y2 pot conf: 1; NPY-Y1 counter: -20; NPY-Y1 ag 2: -9; CNGC inhibitor: -4; NPY-Y2 ag 2: 11*

How did CCC(=O)Nc1nnc(Cc2ccc(Cl)cc2Cl)s1 do in these assays?
EP2 mod: -36; EP2 antag: 10

How did COc1ccc(C(=O)C2CCCN(Cc3cnc(N4CCOCC4)s3)C2)c(OC)c1 (stereo not drawn) do in these assays?
EP2 mod: -12; EP2 antag: 4; NPY1 pot ag: -10; NPY-Y1 antag: -2; NPY2 pot ag: 11

Results for COC(=O)CSc1nnc(-c2ccc(OC)cc2OC)o1 ?
EP2 mod: 10; EP2 antag: 7; NPY1 pot ag: 5; NPY-Y1 antag: -5; NPY2 pot ag: 50*; NPY Y2 blocker: 0; NPY-Y2 pot conf: 36*; NPY-Y1 counter: 61*; NPY-Y1 ag 2: 36*; CNGC inhibitor: 49*; NPY-Y2 ag 2: 25*

What do the screens show for `Cc1cc2c(cc1C)N(C(=O)CSC1=NCCS1)C(C)(C)c1ssc(=S)c1-2`?
EP2 mod: 29; EP2 antag: 5; NPY1 pot ag: 28; NPY-Y1 antag: -9; NPY2 pot ag: 42*; NPY Y2 blocker: -5; NPY-Y2 pot conf: 23; NPY-Y1 counter: 29; NPY-Y1 ag 2: 24*; CNGC inhibitor: 11; NPY-Y2 ag 2: 29*

How did CCOC(=O)c1c(-c2cccc([N+](=O)[O-])c2)csc1N do in these assays?
EP2 mod: 56; EP2 antag: 2; NPY1 pot ag: 9; NPY-Y1 antag: 1; NPY2 pot ag: -19; NPY Y2 blocker: 3

What do the screens show for `CC1CCCN(C(=O)c2ccc3c(c2NCCO)C(=O)c2ccccc2C3=O)C1` (stereo not drawn)?
EP2 mod: -12; EP2 antag: 18; NPY1 pot ag: 29; NPY-Y1 antag: -8; NPY2 pot ag: 31*; NPY Y2 blocker: -9; NPY-Y2 pot conf: 46*; NPY-Y1 counter: 62*; NPY-Y1 ag 2: 38*; CNGC inhibitor: 31*; NPY-Y2 ag 2: 42*
